According to ChEMBL document CHEMBL1126152, “Fluoronaphthyridines as antibacterial agents. 4. Synthesis and structure-activity relationships of 5-substituted-6-fluoro-7-(cycloalkylamino)-1,4-dihydro-4-oxo-1,8- naphthyridine-3-carboxylic acids” (J Med Chem, 1992):
Values after ≈ are worked out from the molar mass of the structure shown.

Assays:
Streptococcus pneumoniae [1] = experiment: Antibacterial activity against Streptococcus pneumoniae; format: functional
Serratia marcescens = experiment: In vitro for antibacterial activity against Serratia marcescens; format: functional
How it was run: (§1)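 MIC by serial 2-fold broth dilution in nutrient broth with an inoculum of 10^6 CFU/mL. Compound range was 0.0005–250 μg/mL. Plates were incubated 18 h at 37 °C. MIC was taken as the lowest concentration preventing visible growth.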

Bacteroides fragilis = experiment: In vitro for antibacterial activity against […].; format: functional; how it was run: as §1
Proteus mirabilis = experiment: In vitro for antibacterial activity against Proteus mirabilis; format: functional; how it was run: as §1
Enterobacter cloacae = experiment: In vitro for antibacterial activity against Enterobacter cloacae; format: functional
Escherichia coli [2] = experiment: In vitro for antibacterial activity against Escherichia coli; format: functional; how it was run: as §1
Morganella morganii = experiment: In vitro for antibacterial activity against Morganella morganii; format: functional; how it was run: as §1
Klebsiella pneumoniae = experiment: In vitro for antibacterial activity against Klebsiella pneumoniae; format: functional; how it was run: as §1
Staphylococcus aureus [3] = experiment: Antibacterial activity against Staphylococcus aureus; format: functional
Pseudomonas aeruginosa [4] = experiment: In vitro for antibacterial activity against Pseudomonas aeruginosa; format: functional; how it was run: as §1
Enterococcus faecalis = experiment: In vitro for antibacterial activity against Enterococcus faecalis; format: functional; how it was run: as §1
[5] = Lethal dose was determined in OF1-strain female Swiss mice after intra venous administration of the drug; conditions: mouse, in vivo, iv
[6] = Solubility was measured at PH - 7.2 buffer
Escherichia coli [7] = experiment: Compound was tested for […] against Escherichia coli A 15119 after oral administration of drug in mice; format: functional; conditions: read-out: PD50
How it was run: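 Mouse protection test against systemic infection. Compound was dissolved in sterile water and given orally to female OF1-strain Swiss mice weighing 18–25 g, with five mice per group.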

[8] = Partition coefficient (logD); conditions: octanol/water
Streptococcus pneumoniae [9] = experiment: animal or person; format: functional; conditions: in Mus musculus, po, read-out: PD50
Staphylococcus aureus [10] = experiment: animal or person; format: functional; conditions: in Mus musculus, po, read-out: PD50
Pseudomonas aeruginosa [11] = experiment: animal or person; format: functional; conditions: in Mus musculus, po, read-out: PD50
[12] = Lethal dose was determined in OF1-strain female Swiss mice after oral administration of the drug; conditions: mouse, in vivo

MIC (Streptococcus pneumoniae [1]) | MIC (Serratia marcescens) | MIC (Bacteroides fragilis) | MIC (Proteus mirabilis) | MIC (Enterobacter cloacae) | MIC (Escherichia coli [2]) | MIC (Morganella morganii) | MIC (Klebsiella pneumoniae) | MIC (Staphylococcus aureus [3]) | MIC (Pseudomonas aeruginosa [4]) | MIC (Enterococcus faecalis) | SMILES | LD50 [5] | solubility [6] | ED50 (Escherichia coli [7]) | logD [8] | ED50 (Streptococcus pneumoniae [9]) | ED50 (Staphylococcus aureus [10]) | ED50 (Pseudomonas aeruginosa [11]) | LD50 [12]
0.25 mg/L (≈ 0.598 µM) | 0.25 mg/L (≈ 0.598 µM) | 4 mg/L (≈ 9.56 µM) | 0.25 mg/L (≈ 0.598 µM) | 0.03 mg/L (≈ 0.0717 µM) | 0.016 mg/L (≈ 0.0382 µM) | 0.13 mg/L (≈ 0.311 µM) | 0.03 mg/L (≈ 0.0717 µM) | 0.016 mg/L (≈ 0.0382 µM) | 1 mg/L (≈ 2.39 µM) | 1 mg/L (≈ 2.39 µM) | Cc1c(F)c(N2CCNCC2)nc2c1c(=O)c(C(=O)O)cn2-c1ccc(F)cc1F | – | – | – | – | – | – | – | –
0.13 mg/L (≈ 0.349 µM) | 0.13 mg/L (≈ 0.349 µM) | 16 mg/L (≈ 43 µM) | 0.13 mg/L (≈ 0.349 µM) | 0.06 mg/L (≈ 0.161 µM) | 0.008 mg/L (≈ 0.0215 µM) | 0.06 mg/L (≈ 0.161 µM) | 0.016 mg/L (≈ 0.043 µM) | 0.03 mg/L (≈ 0.0806 µM) | 0.5 mg/L (≈ 1.34 µM) | 0.13 mg/L (≈ 0.349 µM) | Cc1c(F)c(N2CC3CCC2CN3)nc2c1c(=O)c(C(=O)O)cn2C1CC1 (centres undefined) | – | – | – | – | – | – | – | –
1 mg/L (≈ 2.76 µM) | 0.25 mg/L (≈ 0.69 µM) | > 32 mg/L | 0.5 mg/L (≈ 1.38 µM) | 0.25 mg/L (≈ 0.69 µM) | 0.06 mg/L (≈ 0.166 µM) | 0.25 mg/L (≈ 0.69 µM) | 0.06 mg/L (≈ 0.166 µM) | 0.03 mg/L (≈ 0.0828 µM) | 4 mg/L (≈ 11 µM) | 2 mg/L (≈ 5.52 µM) | Cc1c(F)c(N2CCNCC2)nc2c1c(=O)c(C(=O)O)cn2C(C)(C)C | – | – | – | – | – | – | – | –
0.5 mg/L (≈ 1.24 µM) | 0.13 mg/L (≈ 0.322 µM) | 2 mg/L (≈ 4.95 µM) | 0.06 mg/L (≈ 0.148 µM) | 0.03 mg/L (≈ 0.0742 µM) | 0.016 mg/L (≈ 0.0396 µM) | 0.13 mg/L (≈ 0.322 µM) | 0.03 mg/L (≈ 0.0742 µM) | 0.03 mg/L (≈ 0.0742 µM) | 0.5 mg/L (≈ 1.24 µM) | 1 mg/L (≈ 2.47 µM) | O=C(O)c1cn(-c2ccc(F)cc2F)c2nc(N3CCNCC3)c(F)cc2c1=O | – | – | – | – | – | – | – | –

Continued, compound first:

SMILES | MIC (Streptococcus pneumoniae [1]) | MIC (Serratia marcescens) | MIC (Bacteroides fragilis) | MIC (Proteus mirabilis) | MIC (Enterobacter cloacae) | MIC (Escherichia coli [2]) | MIC (Morganella morganii) | MIC (Klebsiella pneumoniae) | MIC (Staphylococcus aureus [3]) | MIC (Pseudomonas aeruginosa [4]) | MIC (Enterococcus faecalis) | LD50 [5] | solubility [6] | ED50 (Escherichia coli [7]) | logD [8] | ED50 (Streptococcus pneumoniae [9]) | ED50 (Staphylococcus aureus [10]) | ED50 (Pseudomonas aeruginosa [11]) | LD50 [12]
Cc1c(F)c(N2CC[C@H](N)C2)nc2c1c(=O)c(C(=O)O)cn2-c1ccc(F)cc1 | 0.03 mg/L (≈ 0.0749 µM) | 0.03 mg/L (≈ 0.0749 µM) | – | 0.008 mg/L (≈ 0.02 µM) | 0.002 mg/L (≈ 0.005 µM) | 0.002 mg/L (≈ 0.005 µM) | 0.008 mg/L (≈ 0.02 µM) | 0.002 mg/L (≈ 0.005 µM) | 0.004 mg/L (≈ 0.00999 µM) | 0.25 mg/L (≈ 0.624 µM) | 0.06 mg/L (≈ 0.15 µM) | 94 mg/kg | 0.08 mg/mL (≈ 200 µM) | 4.9 mg/kg | 0.91 | 14.4 mg/kg | 4.2 mg/kg | 2.9 mg/kg | 2500 mg/kg
Cc1c(F)c(N2CC3CCC2CN3)nc2c1c(=O)c(C(=O)O)cn2-c1ccc(F)cc1F (centres undefined) | 0.06 mg/L (≈ 0.135 µM) | 0.5 mg/L (≈ 1.13 µM) | 4 mg/L (≈ 9 µM) | 0.13 mg/L (≈ 0.293 µM) | 0.008 mg/L (≈ 0.018 µM) | 0.008 mg/L (≈ 0.018 µM) | 0.13 mg/L (≈ 0.293 µM) | 0.008 mg/L (≈ 0.018 µM) | 0.008 mg/L (≈ 0.018 µM) | 0.5 mg/L (≈ 1.13 µM) | 0.25 mg/L (≈ 0.563 µM) | 24 mg/kg | 0.01 mg/mL (≈ 22.5 µM) | – | 0.4 | 9.5 mg/kg | 5.4 mg/kg | 1.4 mg/kg | 2500 mg/kg
O=C(O)c1cn(C2CC2)c2nc(N3CC4CC3CN4)c(F)cc2c1=O (centres undefined) | – | 0.25 mg/L (≈ 0.726 µM) | – | 0.06 mg/L (≈ 0.174 µM) | 0.03 mg/L (≈ 0.0871 µM) | 0.06 mg/L (≈ 0.174 µM) | 0.06 mg/L (≈ 0.174 µM) | 0.06 mg/L (≈ 0.174 µM) | 0.13 mg/L (≈ 0.378 µM) | 0.25 mg/L (≈ 0.726 µM) | 1 mg/L (≈ 2.9 µM) | – | 0.09 mg/mL (≈ 261 µM) | – | – | – | – | – | –
CCc1c(F)c(N2CC[C@H](N)C2)nc2c1c(=O)c(C(=O)O)cn2C1CC1 | 1 mg/L (≈ 2.77 µM) | 0.5 mg/L (≈ 1.39 µM) | 1 mg/L (≈ 2.77 µM) | 2 mg/L (≈ 5.55 µM) | 0.25 mg/L (≈ 0.694 µM) | 0.25 mg/L (≈ 0.694 µM) | 0.5 mg/L (≈ 1.39 µM) | 0.25 mg/L (≈ 0.694 µM) | 1 mg/L (≈ 2.77 µM) | 4 mg/L (≈ 11.1 µM) | 16 mg/L (≈ 44.4 µM) | – | 0.07 mg/mL (≈ 194 µM) | – | 1.37 | – | – | – | –
N[C@H]1CCN(c2nc3c(cc2F)c(=O)c(C(=O)O)cn3C2CC2)C1 | 0.25 mg/L (≈ 0.752 µM) | 0.016 mg/L (≈ 0.0481 µM) | 2 mg/L (≈ 6.02 µM) | 0.03 mg/L (≈ 0.0903 µM) | 0.016 mg/L (≈ 0.0481 µM) | 0.002 mg/L (≈ 0.00602 µM) | 0.004 mg/L (≈ 0.012 µM) | 0.004 mg/L (≈ 0.012 µM) | 0.016 mg/L (≈ 0.0481 µM) | 0.25 mg/L (≈ 0.752 µM) | 0.25 mg/L (≈ 0.752 µM) | – | – | – | – | – | – | – | –
